Data set [1] relates to Trypanosoma cruzi. Nature of the data set: Antitrypanosomal activity against Trypanosoma cruzi Sylvio X-10 amastigotes infected in African green monkey Vero cells assessed as eradication of amastigotes after 5 days by Giemsa staining-based assay. Format: functional, organism-based. Particulars: Sylvio X-10, Vero, 120 h. The method in brief: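 VERO cells in RPMI 1640 with 10% hiFCS were allowed to adhere for 24 h at 37 °C in 5% CO₂, then infected with tissue-derived trypomastigotes at 10:1. Free parasites were washed off after 24 h, and cultures were treated at five compound doses (text gives 72 h / 5 days). Cultures were methanol-fixed and Giemsa-stained, and infected cells were counted among 300. Quadruplicates were run in three independent experiments. IC50/IC90 were obtained by sigmoidal regression.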

The nature of data set [2]: Selectivity index, ratio of IC50 for mouse J774.1 cells to IC50 for Trypanosoma cruzi Sylvio X-10 amastigotes. It is filed as toxicity. The conditions noted are these: read-out: Ratio IC50. The method in brief:
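J774.1 macrophages grown in DMEM with 10% heat-inactivated FCS and allowed to attach 48 h, then exposed 48 h at 37 °C to 12.5–400.0 μM. Triplicates. MTT 0.1 mg/mL for 3 h, read at 560 nm; IC50 by linear regression against the solvent control. SI = IC50 J774.1 / parasite IC50 (Sylvio X-10 amastigotes or Tulahuen 2 epimastigotes, the latter measured by A600 growth inhibition at day 5).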

The test system of data set [3] is Trypanosoma cruzi. Briefly: Antitrypanosomal activity against Trypanosoma cruzi Sylvio X-10 amastigotes infected in African green monkey Vero cells assessed as eradication of amastigotes at 5 uM after 5 days by optical microscopic analysis. Format: functional, organism-based. Particulars: in the assay text read “after 72 hrs” for “after 5 days”. The method in brief:
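VERO cells infected with Sylvio X-10 parasites were treated with 5 μM compound and examined by optic microscopy after 72 h of incubation for intracellular amastigotes and trypomastigotes.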

Data set [4] has as its system Trypanosoma cruzi. Briefly: Antitrypanosomal activity against Trypanosoma cruzi Y trypomastigotes assessed as growth inhibition at 25 uM after 48 hrs by microscopic analysis relative to control. It is filed as functional. The conditions noted are these: read-out: GI. The gist of the method:
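Blood was collected by cardiac puncture, with sodium citrate, from BALB/c mice 7 days after infection. Compound was dissolved in minimal DMSO and diluted in PBS (final 25 μM). Drug solution was mixed with infected blood (about 10⁶ parasites/mL) in triplicate, shaken 10 min at room temperature, then held at 4 °C for 48 h. Parasites were counted microscopically against untreated infected blood. Gentian violet 250 μg/mL was the reference.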

The subject of data set [5] is Salmonella typhimurium. Nature of the data set: Mutagenic activity in Salmonella typhimurium TA100 at 0.003 to 0.2 ug/plate by Ames test in presence of mouse liver S9 fraction. It is filed as toxicity, organism-based. Particulars: salmonella enterica subsp. enterica serovar typhimurium. The gist of the method:
(§1)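 Plate-incorporation Ames test on minimal glucose agar with 500 μL Aroclor-treated mouse liver S9 added. DMSO solutions were tested at five consecutive 3-fold dilutions from the highest non-toxic dose, in triplicate, with a DMSO negative control. Revertants were counted manually; a compound was scored mutagenic when revertants were at least twice the negative control for two or more consecutive doses.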
For orientation: The Ames test detects mutagens through reverse mutation in bacteria.

Data set [6] deals with Salmonella typhimurium. Nature of the data set: Mutagenic activity in Salmonella typhimurium TA102 at 3.09 to 250 ug/plate by Ames test. Particulars: salmonella enterica subsp. enterica serovar typhimurium. It is filed as toxicity, organism-based. The gist of the method:
(§2)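 Direct plate incubation on minimal glucose agar (Vogel-Bonner E). Compound toxicity to the bacteria was checked first. DMSO solutions were tested at five consecutive 3-fold dilutions, starting from the highest non-toxic dose, in triplicate, without metabolic activation. DMSO served as negative control. Revertants were counted manually; mutagenic = revertants at least double the negative control at two or more consecutive doses.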

The subject of data set [7] is Salmonella typhimurium. Briefly: Mutagenic activity in Salmonella typhimurium TA102 at 3.09 to 250 ug/plate by Ames test in presence of mouse liver S9 fraction. Format: toxicity, organism-based. Particulars: salmonella enterica subsp. enterica serovar typhimurium. The method in brief:
as §1

Data set [8] relates to Salmonella typhimurium. Briefly: Mutagenic activity in Salmonella typhimurium TA1537 at 3.09 to 250 ug/plate by Ames test. It is filed as toxicity, organism-based. Particulars: salmonella enterica subsp. enterica serovar typhimurium. The method in brief:
as §2

Data set [9] deals with Salmonella typhimurium. Briefly: Mutagenic activity in Salmonella typhimurium TA1537 at 3.09 to 250 ug/plate by Ames test in presence of mouse liver S9 fraction. The conditions noted are these: salmonella enterica subsp. enterica serovar typhimurium. It is filed as toxicity, organism-based. The gist of the method: as §1
The nature of data set [10]: Stability of the compound in aqueous solution assessed as compound remaining at 1 mM at pH 6 after 1 hr by TLC analysis. It is filed as physicochemical. Particulars: aqueous solution, pH 6; read-out: Stability. The method in brief: (§3)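 DMSO stocks diluted to final 1 mM in KCl·HCl pH 1.0, citrate pH 6.0, Tris·HCl pH 7.4 or borax·HCl pH 9.0 buffer. Incubated 1 h at 37 °C, then ethyl acetate extracts checked by TLC for decomposition products.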

Data set [11] in a line: Stability of the compound in aqueous solution assessed as compound remaining at 1 mM at pH 1 after 1 hr by TLC analysis. Format: physicochemical. Particulars: read-out: Stability. The method in brief:
as §3

Data set [12] is described as follows: Stability of the compound in aqueous solution assessed as compound remaining at 1 mM at 37 degC after 1 hr by TLC analysis in presence of rat liver cytosolic fraction. Format: ADME. Particulars: cytosol, 1000 µM. The gist of the method:
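Rat liver cytosolic (100 000g supernatant) and microsomal (100 000g pellet, washed and resuspended in Tris·HCl) fractions, fresh or stored at −80 °C; protein measured by BCA. Compound incubated with the fraction 1 h at 37 °C and analysed by TLC of extracts.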

The test system of data set [13] is Trypanosoma cruzi. Briefly: Antitrypanosomal activity against Trypanosoma cruzi CL Brener infected in BALB/c mouse assessed as peak of maximum parasitemia at 107 umol/kg/day, po for 14 days administered in cholesterol/surfactant/phosphate buffer measured up to 60 days relative to control. It is filed as functional. The gist of the method:
(§4)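 Male BALB/c mice (30 days old, 25–30 g, SPF) were infected i.p. with 10³ blood trypomastigotes, n = 7/group. Daily oral gavage in a microemulsion (cholesterol oil phase, phosphatidylcholine/sodium oleate/polyoxyl-40 hydrogenated castor oil surfactant, phosphate buffer pH 7.4) ran for 14 days from day 6; vehicle controls were included. Parasitemia was read weekly in tail-vein blood by hemocytometer for 60 days, with survival recorded.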

Data set [14] relates to Trypanosoma cruzi. Nature of the data set: Antitrypanosomal activity against Trypanosoma cruzi CL Brener infected in BALB/c mouse assessed as peak of maximum parasitemia at 214 umol/kg/day, po for 14 days administered in cholesterol/surfactant/phosphate buffer measured up to 60 days relative to control. Format: functional. The method in brief:
as §4

In data set [15] the test system is Trypanosoma cruzi. Briefly: Antitrypanosomal activity against Trypanosoma cruzi CL Brener infected in BALB/c mouse assessed as mouse survival at 107 umol/kg/day, po for 14 days administered in saline and tween 80 measured up to 60 days relative to control. It is filed as functional. The method in brief:
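Male BALB/c mice (30 days old, 25–30 g, SPF) infected i.p.; daily intragastric gavage for 14 days, starting day 6 postinfection, in saline/Tween 80 (4:1 v/v); n = 8/group; vehicle-only control. Parasitemia counted by hemocytometer in tail-vein blood; survival followed to 65 days postinfection.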

For data set [16], the system named is Trypanosoma cruzi. Nature of the data set: Antitrypanosomal activity against Trypanosoma cruzi CL Brener infected in BALB/c mouse assessed as decrease in plasmodial antibodies at 214 umol/kg/day, po for 14 days administered in cholesterol/surfactant/phosphate buffer measured on day 60 by ELISA. Particulars: in the assay text read “anti-Trypanosoma cruzi antibodies” for “plasmodial antibodies”. Format: functional, organism-based. The method in brief:
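Infected male BALB/c mice (n = 7/group) were dosed orally for 14 days from day 6 post-infection in cholesterol/surfactant/phosphate buffer pH 7.4 microemulsion; the control group received vehicle. Anti-T. cruzi antibodies were measured by ELISA (each serum tested twice) at days 30 and 60 post-infection and compared with untreated animals and a healthy-animal cutoff.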

These results are taken from ChEMBL document CHEMBL3259808, “Optimization of antitrypanosomatid agents: identification of nonmutagenic drug candidates with in vivo activity” (J Med Chem, 2014).

The source made the active and inactive calls. Some results are limits rather than exact numbers.

In general, IC50 refers to the concentration that inhibits the measured activity by half. Turning to `Br.C=CCn1c(-c2ccc(Cl)cc2)cs\c1=N/N=C/C=C/c1ccco1.O`, in the data set with Trypanosoma cruzi [1], the IC50 was < 250 nM. In [2], the selectivity ratio was > 200. In addition, the outcome in the data set with Trypanosoma cruzi [3] and with Trypanosoma cruzi [16] was Active. Further, the inhibition of growth at 25 µM in the data set with Trypanosoma cruzi [4] was 70%. Further, the Activity entry with Salmonella typhimurium [5], in the data set on Salmonella typhimurium [6], with Salmonella typhimurium [7], with Salmonella typhimurium [8] and in the data set on Salmonella typhimurium [9] was “Non-toxic” in each case. For the same compound, the remaining at 1 h, 1000 µM in data set [10] was > 95%; in data set [11] it was 90%. Moreover, the Stability entry in [12] is on record as “Stable”. Moreover, the Time in the data set on Trypanosoma cruzi [13] and in the data set on Trypanosoma cruzi [14] was 35 days throughout. Further, the survival at 107 µmol/kg in the data set with Trypanosoma cruzi [15] was found to be 75%.
